Test results from PubChem BioAssay.
Activity calls are given as the source filed them. Rule as the data show it, unless noted: active = inhibition above about 30%; inactive = the rest.

Assays:
[1] = reducers of endogenous Her2 protein level, primary screen, SKBR3 breast tumor cells, AlphaScreen, ATP viability (AID 461;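 active = Her2 level under about 52% in both replicate screens, with viability over 70% of control, limit read from the data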;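 as to Her2 level: lower value means less Her2 protein in the cells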;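 as to viability: percent of carrier control wells set as 100% viability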); conditions: 18-24 h, measured here: SKBR3 viability, ATP luminescence, at 10 µM
[2] = target: Receptor tyrosine-protein kinase erbB-2 (Homo sapiens) (UniProt P04626); assay: as above; conditions: 18-24 h, at 10 µM, stronger effect = lower value
Chain of Receptor tyrosine-protein kinase erbB-2 (Homo sapiens) (P04626 whole entry, looked up): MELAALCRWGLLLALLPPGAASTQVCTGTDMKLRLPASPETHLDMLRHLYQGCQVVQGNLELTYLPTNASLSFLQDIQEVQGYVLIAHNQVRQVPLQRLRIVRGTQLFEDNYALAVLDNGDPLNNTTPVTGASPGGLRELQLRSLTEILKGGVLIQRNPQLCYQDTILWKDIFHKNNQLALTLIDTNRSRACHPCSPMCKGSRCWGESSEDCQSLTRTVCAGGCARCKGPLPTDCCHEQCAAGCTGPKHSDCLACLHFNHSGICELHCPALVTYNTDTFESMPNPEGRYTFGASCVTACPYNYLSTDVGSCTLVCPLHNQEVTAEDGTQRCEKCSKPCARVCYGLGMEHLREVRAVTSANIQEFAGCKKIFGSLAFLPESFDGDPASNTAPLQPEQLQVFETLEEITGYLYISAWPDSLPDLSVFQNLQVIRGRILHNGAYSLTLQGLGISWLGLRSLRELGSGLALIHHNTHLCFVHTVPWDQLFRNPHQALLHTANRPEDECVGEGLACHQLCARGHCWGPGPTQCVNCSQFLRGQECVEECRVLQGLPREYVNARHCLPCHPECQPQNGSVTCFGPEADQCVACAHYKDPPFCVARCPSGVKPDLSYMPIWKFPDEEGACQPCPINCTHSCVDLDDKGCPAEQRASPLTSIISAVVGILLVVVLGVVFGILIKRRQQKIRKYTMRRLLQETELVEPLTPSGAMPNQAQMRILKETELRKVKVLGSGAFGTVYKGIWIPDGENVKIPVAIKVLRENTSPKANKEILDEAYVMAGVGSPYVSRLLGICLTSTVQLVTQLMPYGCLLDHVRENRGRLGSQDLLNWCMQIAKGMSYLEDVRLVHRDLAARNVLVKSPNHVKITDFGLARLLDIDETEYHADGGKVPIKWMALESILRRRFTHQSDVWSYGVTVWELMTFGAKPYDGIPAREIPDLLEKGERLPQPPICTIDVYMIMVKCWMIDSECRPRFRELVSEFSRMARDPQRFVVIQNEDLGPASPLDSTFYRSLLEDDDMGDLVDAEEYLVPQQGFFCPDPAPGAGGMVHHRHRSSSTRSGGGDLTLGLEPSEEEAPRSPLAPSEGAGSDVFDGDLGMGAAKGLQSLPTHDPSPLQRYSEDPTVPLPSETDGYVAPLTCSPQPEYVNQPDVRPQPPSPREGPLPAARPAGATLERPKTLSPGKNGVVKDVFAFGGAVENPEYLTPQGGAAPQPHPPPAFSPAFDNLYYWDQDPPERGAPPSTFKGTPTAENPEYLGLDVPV

[3] = SK-BR-3 cell growth inhibitors, pilot screen, 24 h, human (AID 572;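 active = viability at or below 10% of carrier control in both of two separate runs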;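 also: compound exposure lasted between 18 and 24 h rather than exactly 24 h; 100% = carrier-treated control wells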); conditions: SK-BR-3 viability, CellTiter-Glo luminescence, at 10 µM, stronger effect = lower value
[4] = HUVEC growth inhibition – cell-based, human, primary screen (AID 575;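 active = viability at or below 30% in both replicate assays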;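 also: 100% = median of untreated cell wells with 0.1% DMSO on each plate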); conditions: HUVEC proliferation, CellTiter-Glo luminescence, 72 h; at 10 µM; stronger effect = lower value
In short: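 Timing: 72 h treatment at 37 °C; material: HUVEC primary cells; technique: CellTiter-Glo luminescence measuring cellular ATP; controls: vehicle and MePR control wells; measure: percent of median DMSO-control luminescence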

[5] = growth inhibitors of H69AR lung tumor, primary screen, human, duplicate replicates (AID 580;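 active = viability at or under a set limit in both replicates, limit being median viability minus 3 SD, cut at about 48% in these data, passing the limit was not always enough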;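 also: 100% = mean luminescence of untreated wells and 0% = no signal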); conditions: H69AR lung tumor cells viability, ATP luminescence, 72 h; at 10 µM; stronger effect = lower value
[6] = reversal of MRP1-mediated doxorubicin resistance, pilot screen, H69AR cells, doxorubicin co-treatment (AID 601;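 active = viability loss from added drug above about 55%, and viability with drug at most 40%, in both replicates, limit read from the data, passing the limit was not always enough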); conditions: CellTiter-Glo, 72 h, at 10 µM; for differential viability (reversal): stronger effect = higher value
[7] = 384-well plate pilot, post-Golgi transport modulator project, inhibition of yeast transport mutant growth (AID 636; in the data active = inhibition above about 31%); conditions: absorbance 615 nm, about 18 h, stronger effect = higher value
[8] = growth suppression of yeast trafficking mutant, preliminary HTS, modulators of trafficking downstream of Golgi apparatus project, 1536-format plate, OD 615 nm (AID 637); conditions: yeast transport mutant growth, absorbance 615 nm, 18 h; stronger effect = higher value
[9] = H69AR cells + 2 uM doxorubicin, measured here: viability with 2 uM doxorubicin, stronger effect = lower value
[10] = H69AR cells, compound alone cytotoxicity

Structure (SMILES) | viability [1] | Her2 level [2] | viability [3] | viability [4] | viability [5] | differential viability (reversal) ([6]; H69AR cells + 2 uM doxorubicin) | viability [6, 9] | viability [6, 10] | inhibition [7] | inhibition [8]
COCCNc1nc(SCC(=O)N2CCN(c3ccccc3)CC2)nc2ccccc12 | 72% | 81.5% (inactive) | 72% (inactive) | 84.4% (inactive) | 84.3% (inactive) | 10.4% (inactive) | 73.9% | 84.3% | -7.6% (inactive) | -1.48% (inactive)
Nc1cc(CN2C(=O)c3ccccc3C2=O)cc(Cl)c1O | 102% | 91.5% (inactive) | 102% (inactive) | 75.1% (inactive) | 108% (inactive) | 29% (inactive) | 79.2% | 108% | -5.41% (inactive) | -1.64% (inactive)
NC(=O)C(Cc1ccccc1)NS(=O)(=O)c1ccc(N2CCCC2=O)cc1 (stereo not given) | 90.5% | 92% (inactive) | 90.5% (inactive) | 108% (inactive) | 101% (inactive) | 10.9% (inactive) | 90% | 101% | -3.87% (inactive) | 1.48% (inactive)
COc1ccc(CC(NC(C)=O)C(=O)NC2CCN(c3nc(C)cc(C)c3C#N)CC2)c(OC)c1 (stereo not given) | 102% | 100% (inactive) | 102% (inactive) | 117% (inactive) | 104% (inactive) | -0.69% (inactive) | 105% | 104% | -0.41% (inactive) | 2.17% (inactive)
Cc1ccc(S(=O)(=O)NCC(=O)N(CC(=O)NC2CCCCC2)Cc2ccco2)cc1 | 135% | 100% (inactive) | 135% (inactive) | 91% (inactive) | 93.9% (inactive) | 2.62% (inactive) | 91.3% | 93.9% | -5.87% (inactive) | 4.76% (inactive)
CCNC(=O)C1CC(=O)N(Cc2ccc3c(c2)OCO3)C(=Nc2ccc(F)cc2)S1 (stereo not given) | 124% | 112% (inactive) | 124% (inactive) | 85.6% (inactive) | 82.6% (inactive) | -5.16% (inactive) | 87.8% | 82.6% | -6.58% (inactive) | -6.98% (inactive)
COc1ccc(NC(=O)CCS(=O)(=O)c2ccc(OC)cc2)cc1 | 96% | 104% (inactive) | 96% (inactive) | 94.8% (inactive) | 83.4% (inactive) | -9.78% (inactive) | 93.2% | 83.4% | -0.4% (inactive) | -7.26% (inactive)
CCOC(=O)C1=C(C)Nc2nnnn2C1c1c[nH]c2ccccc12 (stereo not given) | 110% | 94% (inactive) | 110% (inactive) | 77.3% (inactive) | 104% (inactive) | 7.95% (inactive) | 95.8% | 104% | -2.93% (inactive) | 15.6% (inactive)
Cc1cc(C)nc(N2CCCC(C(=O)Nc3nc4ccc(S(C)(=O)=O)cc4s3)C2)n1 (stereo not given) | 80.5% | 90% (inactive) | 80.5% (inactive) | 79.5% (inactive) | 83.7% (inactive) | -9.45% (inactive) | 93.2% | 83.7% | 0% (inactive) | 10.8% (inactive)
Cc1ccc(-n2nc(-c3cccs3)cc2C(=O)NCC2CCCO2)c(C)c1 (stereo not given) | 122% | 100% (inactive) | 122% (inactive) | 71.3% (inactive) | 86.5% (inactive) | -14% (inactive) | 100% | 86.5% | -4.67% (inactive) | -6.72% (inactive)
CCOc1cccc(C(=O)N(Cc2ccc(F)cc2)C2CCS(=O)(=O)C2)c1 (stereo not given) | 97% | 98% (inactive) | 97% (inactive) | 100% (inactive) | 86.3% (inactive) | -3.54% (inactive) | 89.9% | 86.3% | -1.82% (inactive) | -2.33% (inactive)
c1cncc(-c2nnc3n2N=C(c2cccs2)CS3)c1 | 90.5% | 73.5% (inactive) | 90.5% (inactive) | 78.2% (inactive) | 92.5% (inactive) | 4.06% (inactive) | 88.5% | 92.5% | -4.34% (inactive) | -0.83% (inactive)
COC(=O)c1ccc(CNC(=O)COc2ccccc2Br)o1 | 93% | 108% (inactive) | 93% (inactive) | 100% (inactive) | 103% (inactive) | 15% (inactive) | 87.6% | 103% | -3.33% (inactive) | -10% (inactive)
CN(C)S(=O)(=O)c1ccc(/C(O)=C2/C(=O)C(=O)N(CCN3CCCCC3)C2c2cccnc2)cc1 (stereo not given) | 87% | 166% (inactive) | 87% (inactive) | 92.1% (inactive) | 87.3% (inactive) | -3.39% (inactive) | 90.7% | 87.3% | 6.54% (inactive) | 11.3% (inactive)
